# Measured values from ChEMBL document CHEMBL2016524, “Synthesis and in vitro anticancer and antitubercular activity of diarylpyrazole ligated dihydropyrimidines possessing lipophilic carbamoyl group” (2012).
# What was measured:
# Type in all cases: functional
# [1] = system: MCF7; test: Growth inhibition of human MCF7 cells at 10 uM after 24 hrs by SRB assay; details: MCF7, 24 h, read-out: GI
# How it was run: (§1)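 Human breast cancer MCF-7 cells were exposed to each compound at four doses (1 × 10^-7, 10^-6, 10^-5 and 10^-4 M) and growth was read by sulforhodamine B assay. Values are % control growth, with negative numbers meaning cell kill. GI50 is the concentration giving 50% inhibition of cell growth. Positive controls were included, and each experiment was done three times.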
# [2] = system: MCF7; test: Growth inhibition of human MCF7 cells at 100 uM after 24 hrs by SRB assay; details: MCF7, 24 h, read-out: GI; how it was run: as §1
# [3] = system: MCF7; test: Growth inhibition of human MCF7 cells after 24 hrs by SRB assay; details: MCF7, 24 h; how it was run: as §1
# [4] = system: Mycobacterium tuberculosis; test: Antitubercular activity against Mycobacterium tuberculosis H37Rv after 5 days by microplate Alamar blue assay; details: 120 h
# How it was run: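 MIC read by resazurin (Alamar Blue) microplate assay after 5 days of incubation at 37 °C. Run in duplicate each time, repeated twice, and MIC confirmed in a BacT/ALERT MP mycobacterial detection system.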
# [5] = system: MCF7; test: Growth inhibition of human MCF7 cells at 1 uM after 24 hrs by SRB assay; details: MCF7, 24 h, read-out: GI; how it was run: as §1
# [6] = system: MCF7; test: Growth inhibition of human MCF7 cells at 0.1 uM after 24 hrs by SRB assay; details: MCF7, 24 h, read-out: GI; how it was run: as §1
Structure (SMILES),inhibition of growth at 10 µM [1],inhibition of growth at 100 µM [2],GI50 [3],MIC [4],inhibition of growth at 1 µM [5],inhibition of growth at 0.1 µM [6]
CC1=C(C(=O)Nc2ccc(C)cc2)C(c2cn(-c3ccccc3)nc2-c2ccccc2)NC(=S)N1 (stereo unspecified),19.7%,84.3%,56.1 µM,16 µg/mL,–,–
CC1=C(C(=O)Nc2ccc(C)cc2)C(c2cn(-c3ccccc3)nc2-c2ccc(Cl)cc2)NC(=O)N1 (stereo unspecified),13.6%,70.4%,69.7 µM,32 µg/mL,–,–
CC1=C(C(=O)Nc2ccc(C)cc2)C(c2cn(-c3ccccc3)nc2-c2ccc(Cl)cc2)NC(=S)N1 (stereo unspecified),63.7%,84.9%,43.5 µM,2 µg/mL,–,–
CC1=C(C(=O)Nc2ccccc2Cl)C(c2cn(-c3ccccc3)nc2-c2ccccc2)NC(=S)N1 (stereo unspecified),16.5%,68.5%,68.8 µM,16 µg/mL,–,–
CCOC(=O)C1=C(C)NC(=O)NC1c1cn(-c2ccccc2)nc1-c1ccc(Cl)cc1 (stereo unspecified),17.1%,70.3%,68.8 µM,0.25 µg/mL,–,–
CC1=C(C(=O)Nc2ccccc2)C(c2cn(-c3ccccc3)nc2-c2ccccc2)NC(=S)N1 (stereo unspecified),< 10%,57.4%,88.2 µM,32 µg/mL,–,–
COc1ccc(NC(=O)C2=C(C)NC(=S)NC2c2cn(-c3ccccc3)nc2-c2ccccc2)cc1 (stereo unspecified),< 10%,63.9%,77.3 µM,8 µg/mL,–,–
CCOC(=O)C1=C(C)NC(=S)NC1c1cn(-c2ccccc2)nc1-c1ccc(Cl)cc1 (stereo unspecified),70.6%,99.2%,33.2 µM,0.125 µg/mL,12%,4.1%
CC1=C(C(=O)Nc2ccc(Cl)cc2)C(c2cn(-c3ccccc3)nc2-c2ccc(Cl)cc2)NC(=O)N1 (stereo unspecified),< 10%,88.7%,56.9 µM,32 µg/mL,–,–
CC1=C(C(=O)Nc2ccccc2)C(c2cn(-c3ccccc3)nc2-c2ccc(Cl)cc2)NC(=O)N1 (stereo unspecified),19.6%,71.7%,65.5 µM,2 µg/mL,–,–
CC1=C(C(=O)Nc2ccc([N+](=O)[O-])cc2)C(c2cn(-c3ccccc3)nc2-c2ccccc2)NC(=S)N1 (stereo unspecified),48.4%,99.3%,41.4 µM,32 µg/mL,–,–
CC1=C(C(=O)Nc2ccc(Cl)cc2)C(c2cn(-c3ccccc3)nc2-c2ccccc2)NC(=S)N1 (stereo unspecified),48.6%,-12.8%,34.7 µM,8 µg/mL,–,–
CC1=C(C(=O)Nc2ccccc2)C(c2cn(-c3ccccc3)nc2-c2ccc(Cl)cc2)NC(=S)N1 (stereo unspecified),24.2%,74.7%,61.5 µM,32 µg/mL,–,–
COc1ccc(NC(=O)C2=C(C)NC(=S)NC2c2cn(-c3ccccc3)nc2-c2ccc(Cl)cc2)cc1 (stereo unspecified),< 10%,72%,70 µM,16 µg/mL,–,–
CC1=C(C(=O)Nc2ccccc2Cl)C(c2cn(-c3ccccc3)nc2-c2ccccc2)NC(=O)N1 (stereo unspecified),13.9%,72.2%,66.6 µM,32 µg/mL,–,–
CC1=C(C(=O)Nc2ccccc2)C(c2cn(-c3ccccc3)nc2-c2ccccc2)NC(=O)N1 (stereo unspecified),< 10%,63.2%,80.6 µM,32 µg/mL,–,–
CC1=C(C(=O)Nc2ccc([N+](=O)[O-])cc2)C(c2cn(-c3ccccc3)nc2-c2ccccc2)NC(=O)N1 (stereo unspecified),27.3%,-17.7%,35.5 µM,16 µg/mL,–,–
CCOC(=O)C1=C(C)NC(=S)NC1c1cn(-c2ccccc2)nc1-c1ccccc1 (stereo unspecified),30.4%,-12%,42 µM,32 µg/mL,–,–
COc1ccc(NC(=O)C2=C(C)NC(=O)NC2c2cn(-c3ccccc3)nc2-c2ccc(Cl)cc2)cc1 (stereo unspecified),< 10%,72.1%,69.7 µM,1 µg/mL,–,–
CC1=C(C(=O)Nc2ccc(C)cc2)C(c2cn(-c3ccccc3)nc2-c2ccccc2)NC(=O)N1 (stereo unspecified),11.9%,68.6%,71.7 µM,32 µg/mL,–,–
CCOC(=O)C1=C(C)NC(=O)NC1c1cn(-c2ccccc2)nc1-c1ccccc1 (stereo unspecified),< 10%,86%,60.8 µM,16 µg/mL,–,–
